From ChEMBL document CHEMBL4325933, “Potent, Selective, and Cell-Penetrating Inhibitors of Kallikrein-Related Peptidase 4 Based on the Cyclic Peptide MCoTI-II” (ACS Med Chem Lett, 2018)
Positions of bridges follow the written chain, without caps; N, C: chain ends. Residues, ends and D or L forms follow the SMILES beside them.

Key:
Homo sapiens [1] = organism: Homo sapiens; test: Selectivity ratio of Ki for plasmin (unknown origin) to Ki for KLK4 (unknown origin) expressed in sf9 cells
HeLa = test: Cytotoxicity against human HeLa cells up to 64 uM after 2 hrs by resazurin dye based assay; type: cell-based
Procedure, shortened: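 HeLa cells exposed to peptides for 2 h, concentrations up to 64 μM. Resazurin then added for 18 h at 37 °C. Resorufin absorbance read at 540 and 620 nm, and viability % expressed as the A620/A540 ratio. Three independent experiments, standard deviation.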

Prothrombin = Prothrombin (Homo sapiens, UniProt P00734); test: Inhibition of thrombin (unknown origin) using Bz-FVR-pNA as substrate preincubated for 30 mins followed by substrate addition and measured for 7 mins by spectrophotometric method
Homo sapiens [2] = organism: Homo sapiens; test: Selectivity ratio of Ki for KLK5 (unknown origin) expressed in Pichia pastoris strain X-33 to Ki for KLK4 (unknown origin) expressed in sf9 cells
[3] = Stability in human serum at 200 uM up to 24 hrs by RP-HPLC analysis; type: ADME, cell-free
Procedure, shortened: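 Peptides incubated in human serum for up to 24 h. At each time point, the area of the peptide peak on analytical HPLC is expressed as a percentage of the peptide peak in PBS at 0 h. Three independent experiments, SD.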

Homo sapiens [4] = organism: Homo sapiens; test: Selectivity ratio of Ki for factor 12a (unknown origin) to Ki for KLK4 (unknown origin) expressed in sf9 cells
Homo sapiens [5] = organism: Homo sapiens; test: Selectivity ratio of Ki for KLK7 (unknown origin) expressed in Pichia pastoris strain X-33 to Ki for KLK4 (unknown origin) expressed in sf9 cells
Homo sapiens [6] = organism: Homo sapiens; test: Selectivity ratio of Ki for plasma kallikrein (unknown origin) to Ki for KLK4 (unknown origin) expressed in sf9 cells
Plasminogen = Plasminogen (Homo sapiens, UniProt P00747); test: Inhibition of plasmin (unknown origin) using Ac-RM(O2)YR-pNA as substrate preincubated for 30 mins followed by substrate addition and measured for 7 mins by spectrophotometric method
Chain of Plasminogen (P00747 97-580 limits assumed): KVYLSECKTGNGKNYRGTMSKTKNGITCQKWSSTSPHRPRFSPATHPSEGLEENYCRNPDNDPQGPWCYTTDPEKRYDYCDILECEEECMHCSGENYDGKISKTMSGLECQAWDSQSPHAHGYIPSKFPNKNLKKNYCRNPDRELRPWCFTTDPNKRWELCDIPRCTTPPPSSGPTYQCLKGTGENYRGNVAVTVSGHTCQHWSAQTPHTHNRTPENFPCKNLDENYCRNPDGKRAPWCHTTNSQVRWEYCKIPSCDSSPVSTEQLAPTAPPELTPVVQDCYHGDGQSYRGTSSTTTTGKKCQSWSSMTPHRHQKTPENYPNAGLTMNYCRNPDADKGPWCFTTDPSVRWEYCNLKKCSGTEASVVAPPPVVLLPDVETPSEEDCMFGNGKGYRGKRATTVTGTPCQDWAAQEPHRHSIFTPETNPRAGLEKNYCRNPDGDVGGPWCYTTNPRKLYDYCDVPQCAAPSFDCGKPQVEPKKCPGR
Chain of Plasminogen (P00747 581-810 limits assumed): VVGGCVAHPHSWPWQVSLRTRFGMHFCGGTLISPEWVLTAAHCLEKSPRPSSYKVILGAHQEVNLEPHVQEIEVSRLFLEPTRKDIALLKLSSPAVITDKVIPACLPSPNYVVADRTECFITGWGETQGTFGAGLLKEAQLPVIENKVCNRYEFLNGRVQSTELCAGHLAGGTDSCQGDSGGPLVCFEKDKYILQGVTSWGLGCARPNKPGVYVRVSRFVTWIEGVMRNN

[7] = Drug uptake in human HeLa cells at 4 uM using Alexa Fluor 488 conjugated test compound after 1 hr by trypan blue dye based flow cytometry relative to HIV-Tat; type: ADME, cell-based
Procedure, shortened: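 HeLa cells given Alexa Fluor 488-conjugated peptides (4 μM). Mean fluorescence measured by flow cytometry before and after trypan blue quenching of extracellular signal. Values normalized to the HIV-TAT positive control (post-trypan blue). Three independent experiments, SD; one-way ANOVA with Tukey's post hoc test.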

Coagulation factor XII = molecular target: T1, Coagulation factor XII (Homo sapiens, UniProt P00748); test: Inhibition of factor 12a (unknown origin) using Ac-QRFR-pNA as substrate preincubated for 30 mins followed by substrate addition and measured for 7 mins by spectrophotometric method
T1 sequence (P00748 whole entry): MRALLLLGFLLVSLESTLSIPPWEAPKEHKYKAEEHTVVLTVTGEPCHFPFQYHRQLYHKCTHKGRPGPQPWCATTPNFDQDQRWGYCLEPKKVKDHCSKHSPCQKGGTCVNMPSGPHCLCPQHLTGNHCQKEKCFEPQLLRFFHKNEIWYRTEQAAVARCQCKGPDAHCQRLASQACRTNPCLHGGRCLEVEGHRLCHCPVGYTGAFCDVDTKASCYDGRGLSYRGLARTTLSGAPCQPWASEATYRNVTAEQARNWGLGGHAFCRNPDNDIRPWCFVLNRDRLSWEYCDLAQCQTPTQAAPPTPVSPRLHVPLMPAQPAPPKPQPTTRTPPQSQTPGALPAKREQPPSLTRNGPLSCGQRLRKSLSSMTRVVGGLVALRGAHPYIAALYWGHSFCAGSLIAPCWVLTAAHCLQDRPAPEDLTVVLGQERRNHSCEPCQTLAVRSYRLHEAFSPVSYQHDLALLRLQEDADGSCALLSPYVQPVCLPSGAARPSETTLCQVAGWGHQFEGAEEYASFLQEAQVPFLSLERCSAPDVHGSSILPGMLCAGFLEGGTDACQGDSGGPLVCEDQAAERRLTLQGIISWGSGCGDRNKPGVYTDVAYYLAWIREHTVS

Plasma kallikrein = Plasma kallikrein (Homo sapiens, UniProt P03952); test: Inhibition of plasma kallikrein (unknown origin) using Ac-NLTR-pNA as substrate preincubated for 30 mins followed by substrate addition and measured for 7 mins by spectrophotometric method
Chain of Plasma kallikrein (P03952 20-390 limits assumed): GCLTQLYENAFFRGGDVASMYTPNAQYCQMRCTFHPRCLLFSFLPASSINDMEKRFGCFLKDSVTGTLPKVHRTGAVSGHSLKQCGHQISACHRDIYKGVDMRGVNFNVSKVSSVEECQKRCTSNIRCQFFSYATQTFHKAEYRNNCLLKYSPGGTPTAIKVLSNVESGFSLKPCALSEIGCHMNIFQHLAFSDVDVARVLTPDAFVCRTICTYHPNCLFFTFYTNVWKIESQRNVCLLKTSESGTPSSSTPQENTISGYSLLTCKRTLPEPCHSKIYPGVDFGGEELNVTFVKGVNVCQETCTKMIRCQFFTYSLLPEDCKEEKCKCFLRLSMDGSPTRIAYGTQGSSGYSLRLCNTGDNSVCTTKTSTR
Chain of Plasma kallikrein (P03952 391-638 limits assumed): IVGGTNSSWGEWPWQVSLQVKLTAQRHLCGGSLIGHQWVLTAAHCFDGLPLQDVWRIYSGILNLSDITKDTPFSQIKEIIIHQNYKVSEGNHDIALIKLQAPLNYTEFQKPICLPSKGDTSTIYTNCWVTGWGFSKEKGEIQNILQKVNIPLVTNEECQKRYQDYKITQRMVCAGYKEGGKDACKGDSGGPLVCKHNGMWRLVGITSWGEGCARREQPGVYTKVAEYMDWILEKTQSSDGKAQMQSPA

Kallikrein-14 = molecular target: T2, Kallikrein-14 (Homo sapiens, UniProt Q9P0G3); test: Inhibition of KLK14 (unknown origin) expressed in sf9 cells using Ac-YANR-pNA as substrate preincubated for 30 mins followed by substrate addition and measured for 7 mins by spectrophotometric method
T2 sequence (Q9P0G3 whole entry): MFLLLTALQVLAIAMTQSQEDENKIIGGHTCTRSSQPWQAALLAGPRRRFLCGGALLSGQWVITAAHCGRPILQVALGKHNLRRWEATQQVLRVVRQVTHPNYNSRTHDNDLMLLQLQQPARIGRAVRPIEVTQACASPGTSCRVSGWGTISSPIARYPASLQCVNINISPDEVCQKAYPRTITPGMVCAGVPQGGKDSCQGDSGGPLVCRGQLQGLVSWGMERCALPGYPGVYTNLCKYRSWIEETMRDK

Homo sapiens [8] = organism: Homo sapiens; test: Selectivity ratio of Ki for KLK14 (unknown origin) expressed in sf9 cells to Ki for KLK4 (unknown origin) expressed in sf9 cells
Coagulation factor X = Coagulation factor X (Homo sapiens, UniProt P00742); test: Inhibition of factor 10a (unknown origin) using Ac-QRSR-pNA as substrate preincubated for 30 mins followed by substrate addition and measured for 7 mins by spectrophotometric method
Chain of Coagulation factor X (P00742 41-179 limits assumed): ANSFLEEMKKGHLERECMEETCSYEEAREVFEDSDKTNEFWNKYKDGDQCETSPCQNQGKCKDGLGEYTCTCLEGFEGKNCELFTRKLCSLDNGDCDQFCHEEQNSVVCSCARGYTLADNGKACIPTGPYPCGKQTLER
Chain of Coagulation factor X (P00742 235-488 limits assumed): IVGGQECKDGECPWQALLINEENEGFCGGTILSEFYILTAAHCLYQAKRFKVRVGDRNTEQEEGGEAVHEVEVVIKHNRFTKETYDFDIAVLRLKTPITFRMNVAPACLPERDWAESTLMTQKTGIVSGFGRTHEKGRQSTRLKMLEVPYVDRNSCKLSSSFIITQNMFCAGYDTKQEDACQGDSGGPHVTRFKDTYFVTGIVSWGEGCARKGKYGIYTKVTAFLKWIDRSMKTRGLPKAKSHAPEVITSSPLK

Kallikrein-4 = Kallikrein-4 (Homo sapiens, UniProt Q9Y5K2); test: Inhibition of KLK4 (unknown origin) expressed in sf9 cells using Ac-FVQR-pNA as substrate preincubated for 30 mins followed by substrate addition and measured for 7 mins by spectrophotometric method
Chain of Kallikrein-4 (Q9Y5K2 whole entry): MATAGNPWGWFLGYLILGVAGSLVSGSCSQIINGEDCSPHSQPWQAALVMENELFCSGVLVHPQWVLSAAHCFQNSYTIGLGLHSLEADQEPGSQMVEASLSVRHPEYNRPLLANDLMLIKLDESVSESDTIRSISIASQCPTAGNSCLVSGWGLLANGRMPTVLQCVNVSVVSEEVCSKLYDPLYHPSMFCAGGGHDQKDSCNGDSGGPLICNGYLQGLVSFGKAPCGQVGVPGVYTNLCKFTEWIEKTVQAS

Kallikrein-7 = Kallikrein-7 (Homo sapiens, UniProt P49862); test: Inhibition of KLK7 (unknown origin) expressed in Pichia pastoris strain X-33 using KHLY-pNA as substrate preincubated for 30 mins followed by substrate addition and measured for 7 mins by spectrophotometric method
Chain of Kallikrein-7 (P49862 whole entry): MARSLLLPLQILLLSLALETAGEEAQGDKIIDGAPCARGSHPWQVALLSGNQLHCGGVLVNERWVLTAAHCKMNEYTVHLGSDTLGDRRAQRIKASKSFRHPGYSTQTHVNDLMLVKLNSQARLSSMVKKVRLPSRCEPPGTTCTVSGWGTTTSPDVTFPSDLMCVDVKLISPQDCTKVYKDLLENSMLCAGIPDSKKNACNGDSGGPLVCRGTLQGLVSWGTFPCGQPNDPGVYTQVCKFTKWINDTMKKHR

Trypsin = Trypsin (Homo sapiens, UniProt P07477+P07478+P35030); test: Inhibition of trypsin (unknown origin) using Bz-FVR-pNA as substrate preincubated for 30 mins followed by substrate addition and measured for 7 mins by spectrophotometric method; type: protein assay
Homo sapiens [9] = organism: Homo sapiens; test: Selectivity ratio of Ki for factor 10a (unknown origin) to Ki for KLK4 (unknown origin) expressed in sf9 cells
Homo sapiens [10] = organism: Homo sapiens; test: Selectivity ratio of Ki for thrombin (unknown origin) to Ki for KLK4 (unknown origin) expressed in sf9 cells
Kallikrein-5 = molecular target: T3, Kallikrein-5 (Homo sapiens, UniProt Q9Y337); test: Inhibition of KLK5 (unknown origin) expressed in Pichia pastoris strain X-33 using Ac-YRSR-pNA as substrate preincubated for 30 mins followed by substrate addition and measured for 7 mins by spectrophotometric method
T3 sequence (Q9Y337 whole entry): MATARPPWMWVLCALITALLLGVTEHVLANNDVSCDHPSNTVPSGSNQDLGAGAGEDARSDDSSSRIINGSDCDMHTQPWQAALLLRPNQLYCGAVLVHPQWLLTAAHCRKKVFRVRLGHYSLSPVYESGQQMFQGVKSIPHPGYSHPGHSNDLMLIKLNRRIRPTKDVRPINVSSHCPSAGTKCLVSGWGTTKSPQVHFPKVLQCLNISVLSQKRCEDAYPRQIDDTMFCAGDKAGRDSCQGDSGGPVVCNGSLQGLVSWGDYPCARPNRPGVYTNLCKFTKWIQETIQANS

Ki (Prothrombin): > 10 µM | Stability [3]: Stable | Ki (Plasminogen): > 10 µM | Drug uptake [7]: 23% | Ki (Coagulation factor XII): > 10 µM | Ki (Plasma kallikrein): > 10 µM | Ki (Kallikrein-14): > 10 µM | Ki (Coagulation factor X): 0.5 µM | Ki (Kallikrein-4): 0.0001 µM | Ki (Kallikrein-7): > 10 µM | Ki (Trypsin): 0.031 µM | Ki (Kallikrein-5): > 10 µM
SMILES: CC[C@H](C)[C@@H]1NC(=O)[C@@H]2CSSC[C@@H]3NC(=O)[C@H](Cc4ccccc4)NC(=O)CNC(=O)CNC(=O)[C@H](CC(=O)O)NC(=O)[C@H](CO)NC(=O)CNC(=O)[C@H](CO)NC(=O)CNC(=O)[C@@H]4CSSC[C@H](NC(=O)[C@H](CC(=O)O)NC(=O)[C@H](CO)NC(=O)[C@H](CC(=O)O)NC(=O)[C@H](CCCNC(=N)N)NC(=O)[C@H](CCCNC(=N)N)NC(=O)[C@H](CSSC[C@H](NC1=O)C(=O)N[C@@H](CCCNC(=N)N)C(=O)NCC(=O)N[C@@H](CC(N)=O)C(=O)NCC(=O)N[C@@H](Cc1ccc(O)cc1)C(=O)N4)NC(=O)[C@H](CCCCN)NC(=O)[C@H](CCCCN)NC(=O)[C@H](CC(C)C)NC(=O)[C@H]([C@@H](C)CC)NC(=O)[C@H](CCCNC(=N)N)NC(=O)[C@H](CCC(N)=O)NC3=O)C(=O)N1CCC[C@H]1C(=O)NCC(=O)N[C@@H](C)C(=O)N2 (cyclo(ACICRGNGYCGSGSDGGFCQRILKKCRRDSDCPG); disulfide 2-19, 4-26, 10-32)
Ratio Ki (Homo sapiens [1]): > 100000 | Activity (HeLa): Non-Toxic | Ratio Ki (Homo sapiens [2]): > 100000 | Ratio Ki (Homo sapiens [4]): > 100000 | Ratio Ki (Homo sapiens [5]): > 100000 | Ratio Ki (Homo sapiens [6]): > 100000 | Ratio Ki (Homo sapiens [8]): > 100000 | Ratio Ki (Homo sapiens [9]): 5000 | Ratio Ki (Homo sapiens [10]): > 100000
